Source: ChEMBL document CHEMBL3120098, “Structure-activity relationship (SAR) optimization of 6-(indol-2-yl)pyridine-3-sulfonamides: identification of potent, selective, and orally bioavailable small molecules targeting hepatitis C (HCV) NS4B” (J Med Chem, 2014)

What was measured:
[1] = Volume of distribution at steady state in cynomolgus monkey at 2.5 mg/kg, iv and 5 mg/kg, po; format: ADME, organism-based, Macaca fascicularis; conditions: in vivo, read-out: Vdss
Hepatocyte [2] = assay: Induction of CYP3A4 mRNA expression in human hepatocytes at 3 uM relative to rifampicin; format: ADME, cell-based
Procedure, shortened: (§1)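 Cryopreserved cultured human hepatocytes incubated 3 days with compound at several concentrations; CYP3A4 enzyme activity and mRNA expression measured, expressed as percent induction relative to rifampicin.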

Rattus norvegicus [3] = species: Rattus norvegicus; assay: Drug metabolism in bile duct cannulated rat assessed as 6-(3-cyano-5-fluoro-6-(1-hydroxyethyl)-1-(pyrimidin-2-yl)-1H-indol-2-yl)-N-((S)-1,1,1-trifluoropropan-2-yl)pyridine-3-sulfonamide level in plasma; format: ADME, organism-based
[4] = Toxicity in human HuH7 cells assessed as effect on GAPDH mRNA level; format: cell-based, Huh-7
Procedure, shortened: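 Run in parallel with replicon assay in Con1 replicon Huh-7 cells (0.5% DMSO, 37 °C); endogenous GAPDH mRNA quantified by TaqMan RT-PCR; highest concentration tested 10000 nM.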

[5] = AUC (0 to infinity) in Sprague-Dawley rat at 10 mg/kg, po; format: ADME, organism-based; set-up: time infinity, dose 10 mg/kg, route oral; conditions: plasma
[6] = tested on: Pregnane X receptor (Homo sapiens); assay: Activation of PXR (unknown origin) at 10 uM by reporter gene assay
Cytochrome P450 3A4 [7] = biological target: T1, Cytochrome P450 3A4 (Homo sapiens, UniProt P08684); assay: Induction of CYP3A4 activity in human hepatocytes at 3 uM relative to rifampicin; format: ADME, cell-based, Hepatocyte; procedure, shortened: as §1
Cytochrome P450 3A4 [8] = biological target: T1, Cytochrome P450 3A4; assay: Inhibition of CYP3A4 in human liver microsomes; format: ADME
Rhesus monkey = assay: Drug metabolism in bile duct cannulated monkey assessed as GSH adduct formation; format: ADME, organism-based, Macaca mulatta; conditions: in vivo
Hepatitis C virus [9] = assay: Antiviral activity against HCV1a H77S assessed as inhibition of viral replication; format: functional, organism-based, Hepacivirus hominis; conditions: genotype 1a H77S
[10] = Oral bioavailability in cynomolgus monkey at 5 mg/kg; format: ADME, organism-based, Macaca fascicularis; conditions: in vivo
[11] = Oral bioavailability in beagle dog at 5 mg/kg; format: ADME, organism-based, Canis lupus familiaris; conditions: beagle, in vivo
[12] = Terminal half life in beagle dog at 2.5 mg/kg, iv; format: ADME, organism-based, Canis lupus familiaris; set-up: dose 2.5 mg/kg, route intravenous; conditions: in vivo, read-out: beta t1/2 (converted)
[13] = AUC (0 to infinity) in beagle dog at 5 mg/kg, po; format: ADME, organism-based, Canis lupus familiaris, Plasma; set-up: dose 5 mg/kg, route oral, time infinity; conditions: beagle, plasma
[14] = Clearance in beagle dog at 2.5 mg/kg, iv; format: ADME, organism-based, Canis lupus familiaris; set-up: dose 2.5 mg/kg, route intravenous; conditions: in vivo
Cytochrome P450 2C9 = Cytochrome P450 2C9 (Homo sapiens, UniProt P11712); assay: Inhibition of CYP2C9 in human liver microsomes; format: ADME
[15] = Clearance in cynomolgus monkey at 2.5 mg/kg, iv; format: ADME, organism-based, Macaca fascicularis; set-up: dose 2.5 mg/kg, route intravenous; conditions: in vivo
Hepatitis C virus [16] = assay: Antiviral activity against HCV1b Con1 infected in human HuH7 cells assessed as inhibition of viral RNA replication by RT-PCR analysis; format: functional, organism-based, Hepacivirus hominis; conditions: isolate Con1, Huh-7
[17] = Ratio of EC50 for HCV1b Con1 to plasma concentration in Sprague-Dawley rat at 10 mg/kg, po after 6 hrs
[18] = Terminal half life in cynomolgus monkey at 2.5 mg/kg, iv; format: ADME, organism-based, Macaca fascicularis; set-up: dose 2.5 mg/kg, route intravenous; conditions: in vivo, read-out: beta t1/2 (converted)
[19] = AUC (0 to 6 hrs) in Sprague-Dawley rat at 10 mg/kg, po; format: ADME, organism-based; set-up: time < 6 hr, dose 10 mg/kg, route oral; conditions: plasma
[20] = Volume of distribution at steady state in Sprague-Dawley rat at 6 mg/kg, iv and 10 mg/kg, po; format: ADME, organism-based; conditions: in vivo, read-out: Vdss
Cytochrome P450 2D6 = Cytochrome P450 2D6 (Homo sapiens, UniProt P10635); assay: Inhibition of CYP2D6 in human liver microsomes; format: ADME
Rattus norvegicus [21] = species: Rattus norvegicus; assay: Drug metabolism in bile duct cannulated rat assessed as 6-(3-cyano-5-fluoro-6-(1-hydroxyethyl)-1-(pyrimidin-2-yl)-1H-indol-2-yl)pyridine-3-sulfonamide level in plasma; format: ADME, organism-based
[22] = Volume of distribution at steady state in beagle dog at 2.5 mg/kg, iv and 5 mg/kg, po; format: ADME, organism-based, Canis lupus familiaris; conditions: in vivo, read-out: Vdss
[23] = Terminal half life in Sprague-Dawley rat at 6 mg/kg, iv; format: ADME, organism-based; set-up: dose 6 mg/kg, route intravenous; conditions: in vivo, read-out: beta t1/2 (converted)
Rattus norvegicus [24] = species: Rattus norvegicus; assay: Drug metabolism in bile duct cannulated rat assessed as 6-(3-cyano-6-ethyl-5-fluoro-1-(pyrimidin-2-yl)-1H-indol-2-yl)pyridine-3-sulfonamide level in plasma; format: ADME, organism-based
[25] = Ratio of EC50 for HCV1b Con1 to plasma concentration in beagle dog at 5 mg/kg, po after 8 hrs
[26] = Cmax in Sprague-Dawley rat at 10 mg/kg, po; format: ADME, organism-based; set-up: dose 10 mg/kg, route oral; conditions: in vivo
[27] = Oral bioavailability in Sprague-Dawley rat at 10 mg/kg; format: ADME, organism-based; conditions: in vivo
[28] = Ratio of EC50 for HCV1b Con1 to plasma concentration in Sprague-Dawley rat at 10 mg/kg, po after 8 hrs
Cytochrome P450 3A4 [29] = biological target: T1, Cytochrome P450 3A4; assay: Induction of CYP3A4 activity in human hepatocytes at 5 uM relative to rifampicin; format: ADME, cell-based, Hepatocyte; procedure, shortened: as §1
[30] = Ratio of drug level in liver to plasma in Sprague-Dawley rat at 10 mg/kg, po after 6 hrs; format: ADME, organism-based; set-up: dose 10 mg/kg, route oral
Procedure, shortened: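 Male Sprague-Dawley rats, 10 mg/kg PO suspension in 0.4% hydroxypropyl methylcellulose; liver and plasma drug levels measured at 6 h, expressed as liver/plasma ratio.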

[31] = AUC (0 to infinity) in cynomolgus monkey at 5 mg/kg, po; format: ADME, organism-based, Macaca fascicularis; set-up: time infinity, dose 5 mg/kg, route oral; conditions: plasma
Rattus norvegicus [32] = assay: Toxicity in rat up to 2000 mg/kg/day; format: organism-based; conditions: in vivo
Procedure, shortened: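 Non-GLP 14-day rat safety study with daily dosing up to 2000 mg/kg/day.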

Canis familiaris = species: Canis familiaris; assay: Drug metabolism in bile duct cannulated dog assessed as GSH adduct formation; format: ADME, organism-based, Canis lupus familiaris; conditions: in vivo
[33] = Cmax in beagle dog at 5 mg/kg, po; format: ADME, organism-based, Canis lupus familiaris; set-up: dose 5 mg/kg, route oral; conditions: in vivo
Hepatocyte [34] = assay: Induction of CYP3A4 mRNA expression in human hepatocytes at 5 uM relative to rifampicin; format: ADME, cell-based; procedure, shortened: as §1
[35] = Cmax in cynomolgus monkey at 5 mg/kg, po; format: ADME, organism-based, Macaca fascicularis; set-up: dose 5 mg/kg, route oral; conditions: in vivo
[36] = Clearance in Sprague-Dawley rat at 6 mg/kg, iv; format: ADME, organism-based; set-up: dose 6 mg/kg, route intravenous; conditions: in vivo
[37] = Ratio of EC50 for HCV1b Con1 to plasma concentration in cynomolgus monkey at 5 mg/kg, po after 8 hrs

Sequence of Cytochrome P450 2C9 (P11712 whole entry): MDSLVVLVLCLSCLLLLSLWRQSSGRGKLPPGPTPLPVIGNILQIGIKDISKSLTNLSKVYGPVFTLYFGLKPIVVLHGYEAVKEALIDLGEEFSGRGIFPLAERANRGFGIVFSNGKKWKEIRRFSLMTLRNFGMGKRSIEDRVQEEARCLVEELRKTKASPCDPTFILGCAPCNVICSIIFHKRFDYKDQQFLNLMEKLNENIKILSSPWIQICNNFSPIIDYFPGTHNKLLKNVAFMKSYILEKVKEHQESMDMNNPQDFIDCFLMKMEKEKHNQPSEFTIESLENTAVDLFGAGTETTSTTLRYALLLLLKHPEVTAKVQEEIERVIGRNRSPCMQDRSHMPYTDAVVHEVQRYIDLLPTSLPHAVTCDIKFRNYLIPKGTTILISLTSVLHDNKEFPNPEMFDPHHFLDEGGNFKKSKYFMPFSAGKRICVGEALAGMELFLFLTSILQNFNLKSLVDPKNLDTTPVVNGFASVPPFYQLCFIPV
Sequence of Cytochrome P450 2D6 (P10635 whole entry): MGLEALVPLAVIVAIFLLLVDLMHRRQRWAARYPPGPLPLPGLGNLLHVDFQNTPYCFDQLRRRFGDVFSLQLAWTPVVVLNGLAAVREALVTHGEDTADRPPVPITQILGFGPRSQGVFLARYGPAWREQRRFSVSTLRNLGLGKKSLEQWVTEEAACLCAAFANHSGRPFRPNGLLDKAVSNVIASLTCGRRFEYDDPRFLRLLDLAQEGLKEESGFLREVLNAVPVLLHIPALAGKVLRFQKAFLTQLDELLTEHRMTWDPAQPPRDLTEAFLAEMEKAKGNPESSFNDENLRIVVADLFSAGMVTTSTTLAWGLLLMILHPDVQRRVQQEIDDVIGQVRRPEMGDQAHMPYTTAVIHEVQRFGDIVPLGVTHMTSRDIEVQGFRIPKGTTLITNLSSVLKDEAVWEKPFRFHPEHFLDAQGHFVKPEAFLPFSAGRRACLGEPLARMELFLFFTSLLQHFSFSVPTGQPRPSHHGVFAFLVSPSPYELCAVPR
T1 sequence (P08684 whole entry): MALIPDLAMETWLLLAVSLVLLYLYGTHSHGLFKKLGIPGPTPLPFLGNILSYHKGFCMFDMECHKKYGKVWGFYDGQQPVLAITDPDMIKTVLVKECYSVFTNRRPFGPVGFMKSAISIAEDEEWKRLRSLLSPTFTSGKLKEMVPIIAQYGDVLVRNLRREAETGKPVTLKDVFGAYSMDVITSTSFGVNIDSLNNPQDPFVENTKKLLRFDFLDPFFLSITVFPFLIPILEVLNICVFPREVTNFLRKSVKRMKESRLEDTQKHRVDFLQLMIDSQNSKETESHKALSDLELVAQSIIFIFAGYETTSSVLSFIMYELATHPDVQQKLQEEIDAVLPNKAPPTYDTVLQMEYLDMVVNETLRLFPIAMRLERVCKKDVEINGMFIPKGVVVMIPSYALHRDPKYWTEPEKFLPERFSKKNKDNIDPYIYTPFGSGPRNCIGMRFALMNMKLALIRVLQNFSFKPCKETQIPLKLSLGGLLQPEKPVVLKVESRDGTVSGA

Question: With `CCc1cc2c(cc1F)c(C#N)c(-c1ccc(S(=O)(=O)N[C@@H](C)C(F)(F)F)cn1)n2-c1ncccn1` as the molecule, how does the Vd [1] read?
Answer: 3.8 L/kg

Question: What about the Activity (Hepatocyte [2]) of the same molecule?
Answer: 9.8%

Question: And the Drug metabolism (Rattus norvegicus [3])?
Answer: Active

Question: And the IC50 [4]?
Answer: > 10 µM

Question: And the AUC(0-inf) [5]?
Answer: 20 µM·h

Question: And the Activity [6]?
Answer: 37%

Question: And the Activity (Cytochrome P450 3A4 [7])?
Answer: 6%

Question: What about the IC50 (Cytochrome P450 3A4 [8]) of the same molecule?
Answer: > 10 µM

Question: And the Drug metabolism (Rhesus monkey)?
Answer: Not Active

Question: And the EC50 (Hepatitis C virus [9])?
Answer: 7 nM

Question: And the bioavailability [10]?
Answer: 18%

Question: What about the bioavailability [11] of the same molecule?
Answer: 78%

Question: And the half-life [12]?
Answer: 534 min

Question: What about the AUC(0-inf) [13] of the same molecule?
Answer: 29 µM·h

Question: And the clearance [14]?
Answer: 4.6 mL/min/kg

Question: What about the IC50 (Cytochrome P450 2C9) of the same molecule?
Answer: > 10 µM

Question: And the clearance [15]?
Answer: 11 mL/min/kg

Question: And the EC50 (Hepatitis C virus [16])?
Answer: 2 nM

Question: What about the Ratio [17] of the same molecule?
Answer: 342

Question: And the half-life [18]?
Answer: 480 min

Question: And the AUC(0-t) at 6 h [19]?
Answer: 8.16 µM·h

Question: And the Vd [20]?
Answer: 3.9 L/kg

Question: What about the IC50 (Cytochrome P450 2D6) of the same molecule?
Answer: > 10 µM

Question: What about the Drug metabolism (Rattus norvegicus [21]) of the same molecule?
Answer: Active

Question: What about the Vd [22] of the same molecule?
Answer: 2.1 L/kg

Question: What about the half-life [23] of the same molecule?
Answer: 450 min

Question: And the Drug metabolism (Rattus norvegicus [24])?
Answer: Active

Question: And the Ratio [25]?
Answer: 460

Question: What about the Cmax [26] of the same molecule?
Answer: 2400 nM

Question: What about the bioavailability [27] of the same molecule?
Answer: 62%

Question: What about the Ratio [28] of the same molecule?
Answer: 325

Question: What about the Activity (Cytochrome P450 3A4 [29]) of the same molecule?
Answer: 9%

Question: And the Kp at 6 h [30]?
Answer: 25

Question: And the AUC(0-inf) [31]?
Answer: 3.1 µM·h

Question: What about the Activity (Rattus norvegicus [32]) of the same molecule?
Answer: Non-toxic

Question: What about the Drug metabolism (Canis familiaris) of the same molecule?
Answer: Not Active

Question: And the Cmax [33]?
Answer: 4 µM

Question: What about the Activity (Hepatocyte [34]) of the same molecule?
Answer: 15.4%

Question: And the Cmax [35]?
Answer: 540 nM

Question: What about the clearance [36] of the same molecule?
Answer: 10.1 mL/min/kg

Question: And the Ratio [37]?
Answer: 50

Question: With `Cc1cc2c(cc1F)c(C#N)c(-c1ccc(S(=O)(=O)N[C@@H](C)C(F)(F)F)cn1)n2-c1ncc(F)cn1` as the molecule, how does the IC50 [4] read?
Answer: > 10 µM

Question: What about the Activity [6] of the same molecule?
Answer: 96%

Question: And the IC50 (Cytochrome P450 3A4 [8])?
Answer: > 10 µM

Question: What about the IC50 (Cytochrome P450 2C9) of the same molecule?
Answer: > 10 µM

Question: And the EC50 (Hepatitis C virus [16])?
Answer: 4 nM

Question: What about the Ratio [17] of the same molecule?
Answer: 187

Question: What about the AUC(0-t) at 6 h [19] of the same molecule?
Answer: 4.08 µM·h

Question: And the IC50 (Cytochrome P450 2D6)?
Answer: > 10 µM

Question: For `Cc1cc2c(cc1F)c(C#N)c(-c1ccc(S(=O)(=O)N[C@@H](C)C(F)(F)F)cn1)n2-c1ncccc1F`, which IC50 [4] is on record?
Answer: > 10 µM

Question: What about the Activity [6] of the same molecule?
Answer: 59%

Question: And the IC50 (Cytochrome P450 3A4 [8])?
Answer: > 10 µM

Question: And the IC50 (Cytochrome P450 2C9)?
Answer: > 10 µM

Question: And the EC50 (Hepatitis C virus [16])?
Answer: 3 nM

Question: And the Ratio [17]?
Answer: 194

Question: And the AUC(0-t) at 6 h [19]?
Answer: 8.54 µM·h

Question: And the IC50 (Cytochrome P450 2D6)?
Answer: > 10 µM
